Source: PubChem BioAssay
VIM-2 inh: blocks Pseudomonas aeruginosa VIM-2 metallo-beta-lactamase; inhibition, % at 5.6 µM; purified VIM-2, nitrocefin hydrolysis, epi-absorbance fluorescence; 290,000 tested, 0.89% active;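 active = inhibition above the mean of all tested compounds plus 3 SD, cutoff set per screening run, cut at about 7.5% in these data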;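 note: red hydrolysis product quenches plate fluorescence so inhibitors raise well fluorescence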
HCV core dimer: HCV core protein dimerization inhibition; TR-FRET GST/Flag-core106 dimerization, 1536-well; 300,000 tested, 0.33% active; AID 1899; inhibition, % at 5 µM;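 active = inhibition above the mean of all tested compounds plus 3 SD, set per screening campaign, cut at about 45% in these data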
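Assay system: Tagged HCV core106 pair (GST and Flag) | Buffer or medium: KF-containing HEPES buffer, pH 7.45, DTT, CHAPS, BSA | Also added: Eu donor and XL665 acceptor anti-tag antibodies | Dosing: One concentration, 5 µM, in 0.5% DMSO | Timing: 4 h at 22.5 °C | Technique: TR-FRET 671 and 617 nm emission | Repeats: Singlicate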
IMP-1 inhibitor: inhibitors of Pseudomonas aeruginosa IMP-1 metallo-beta-lactamase. purified IMP-1, nitrocefin hydrolysis, epi-absorbance fluorescence. inhibition, % at 5.6 µM. 290,000 tested, 0.45% active. AID 1556;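 active = inhibition above the mean plus 3 SD of all compounds in the same screening run, cut at about 4.5% in these data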
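System: purified IMP-1; amount: IMP-1 0.2 nM before substrate addition; compound: single dose, 5.6 µM; times: 25 °C, 15 min preincubation, 25 min reaction; signal: Epi-absorbance via hydrolysed-nitrocefin quenching of white-plate fluorescence, 480/530 nm, EDTA stop; benchmarks: DMSO with and without IMP-1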
NadD block: NadD (S. aureus) enzyme inhibition; purified NadD enzyme, colorimetric absorbance read-out; inhibition, % at 20 µM; 360,000 tested, 0.78% active; AID 602399; in the data active = inhibition above about 26%
NadD conf: NadD (S. aureus) inhibition, single concentration confirmation. shares compounds with NadD block. purified S. aureus NadD, colorimetric enzyme assay. inhibition, % at 20 µM. 2,000 tested, 13% active. AID 624309; in the data active = inhibition mostly above about 42%, no sharp cut-off; inactive = mostly below about 42%
A number is an active result; – = inactive; · = no result shown. A selection: hits, their analogues and other compounds. The true share with any hit is near 1.9%.

SMILES | VIM-2 inh | HCV core dimer | IMP-1 inhibitor | NadD block | NadD conf
O=C(CC1C(=O)NCCN1CCCc1ccccc1)NCCc1ccccc1Cl (stereo not drawn) | – | – | – | – | ·
CN(C(=O)c1ccc(Cl)cc1)C1CCS(=O)(=O)C1 (stereo not drawn) | · | · | · | – | ·
Cc1cccc2sc(NNC(=O)c3ccc(S(=O)(=O)N4CCc5ccccc5C4)cc3)nc12 | – | – | – | 38 | 51
COc1ccc(Cl)cc1Nc1nc(-c2sc(NC(=O)C(C)(C)C)nc2C)cs1 | – | – | 18 | 39 | –
O=C(NC1CCCCC1)NC1C2CC3CC(C2)CC1C3 (stereo not drawn) | – | – | – | – | ·
O=C(CNC(=O)c1ccc([N+](=O)[O-])cc1)N/N=C\c1ccc(OC(=O)c2ccccc2)cc1 | – | – | – | – | ·
Cn1c(C(=O)N2CCCC2)cc2c(=O)n(C)c3ccccc3c21 | – | · | – | – | ·
O=C(Nc1ccc(C2=NCCN2)cc1)c1ccc(C(=O)Nc2ccc(C3=NCCN3)cc2)c(Cl)c1 | – | – | – | 30 | –
Cc1cccc(N(C)C(=O)c2cnn(-c3ccccc3)c2C)c1 | – | – | – | – | ·
COc1cc(Nc2cc(C)nc3ncnn23)cc(OC)c1 | – | – | – | – | ·
CCOc1ccccc1Nc1nc(-c2sc(NC(=O)c3cccc(Cl)c3)nc2C)cs1 | – | – | – | 55 | –
CCN(C[C@H]1N[C@@](Cc2ccccc2)(C(=O)OC)[C@H]2C(=O)N(C)C(=O)[C@@H]12)C(=O)Nc1ccc(Cl)cc1 | · | · | · | – | ·
CN(C)c1ccc(O)c2c1CC1CC3C(N(C)C)C(=O)C(C(N)=O)=C(O)[C@@]3(O)C(=O)C1=C2O (stereo partly drawn) | · | – | · | – | ·
O=C(COc1ccc2c(-c3ccccc3)cc(=O)oc2c1)NCCCn1ccnc1 | – | – | – | – | ·
CCc1cccc2c1NC(=O)C21N2CCCC2C(C(=O)c2ccc3ccccc3c2)C12C(=O)Nc1ccccc12 (stereo not drawn) | – | – | – | 39 | 52
O=c1oc2ccccc2cc1-c1csc(Nc2nc3c(F)cccc3s2)n1 | – | – | – | 57 | –
CCN(CC)c1ccc(S(=O)(=O)N2CCOCC2)cc1NC(=O)CSc1nnc(N)s1 | · | – | · | – | ·
O=C(N/N=C/c1ccc([N+](=O)[O-])o1)c1cc(-c2cccc(Br)c2)nc2ccccc12 | – | 71 | – | 72 | –
Cc1ccc(CNc2nc(C)nc3sc4c(c23)CCC4)cc1 | – | – | – | – | ·
O=C(NNS(=O)(=O)c1ccc2ccccc2c1)c1cc(-c2ccccn2)nc2ccccc12 | – | – | – | 45 | 49
Brc1ccc(-c2csc(Nc3nc(-c4ccc(Br)cc4)cs3)n2)cc1 | – | – | – | 30 | –
Cc1cc(=O)n2nc(N3CCCC(C(=O)NCc4cccc(Br)c4)C3)sc2n1 (stereo not drawn) | – | – | – | – | ·
CC(=O)C(Cc1ccccc1)NC(=O)COC(=O)c1cc(S(=O)(=O)N2CCOCC2)ccc1F (stereo not drawn) | · | · | · | – | ·
O=C(c1ccco1)N1N=C(c2ccco2)CC1c1ccc(Cl)cc1Cl (stereo not drawn) | · | · | · | 31 | –
CCCCN1C2=C(C(=O)CCC2)C(c2ccc(Cl)c(Cl)c2)C2=C1c1ccccc1C2=O (stereo not drawn) | – | – | – | 32 | –
SMILES | VIM-2 inh | HCV core dimer | IMP-1 inhibitor | NadD block | NadD conf
Cc1cc2c(N)cccc2nn1 | – | – | – | 37 | –
O=S(=O)(Nc1ccc2c(c1)nc1n2CCN(Cc2ccccc2)C1)c1ccc(Cl)cc1 | – | – | – | 32 | –
CCc1cc(C(=O)N2CCCC(N3CCN(c4cccc(C(F)(F)F)c4)CC3)C2)n(C)n1 (stereo not drawn) | – | – | – | 38 | –
CC1(C)CC(=O)c2c(nc(SCC(=O)Nc3nsc(-c4ccccc4)n3)c(C#N)c2-c2ccccc2)C1 | – | – | – | 39 | –
O=C(CSc1nnc2c3ccccc3c3ccccc3c2n1)Nc1ccccc1F | – | – | – | 42 | –
CC1CC(=O)c2cnc(NCC3CCCO3)nc2C1 (stereo not drawn) | – | – | – | – | ·
COc1ccc(-c2oc3cc(O)c(OC)c(O)c3c(=O)c2OC)cc1 | · | – | · | – | ·
CCCCn1c(Cc2ccccc2)n[nH]c1=S | – | – | – | – | ·
